Source: ChEMBL document CHEMBL1156742, “Fluorinated rhodacyanine (SJL-01) possessing high efficacy for visceral leishmaniasis (VL)” (J Med Chem, 2010)

What was measured:
[1] = Selectivity ratio of IC50 for rat L6 cells to IC50 for Leishmania donovani MHOM/ET/67/L82; assay type: ADME, cell-based; conditions: for Ratio IC50: l6; for selectivity ratio: L6 cells, read-out: Ratio IC50
Summary of the method: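 Ratio of the L-6 cytotoxicity IC50 to the IC50 against axenic L. donovani amastigotes.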

[2] = tested on: Leishmania donovani; assay: Antileishmanial activity against Leishmania donovani MHOM/ET/67/L82 amastigotes infected in syrian golden hamster spleen after 72 hrs; assay type: functional, organism-based
Summary of the method: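 Hamster-maintained spleen amastigotes were grown axenically at 37 °C, 5% CO2 in Cunningham SM medium, pH 5.4, with 10% FBS. 10^5 amastigotes per well were exposed to serial drug dilutions for 72 h. Alamar blue (resazurin) was added for 2 h more, and fluorescence read at ex 536/em 588 nm. IC50 was taken from the sigmoidal inhibition curve versus control.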

[3] = tested on: Leishmania donovani; assay: Antileishmanial activity against Leishmania donovani MHOM/ET/67/HU3 infected in BALB/c mouse at 12.5 mg/kg, iv for 5 days from day 7 postinfection measured after 14 days by Giemsa staining; assay type: functional
Summary of the method: (§1)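 Female SPF BALB/c mice (6-8 weeks, ~20 g) infected iv via tail vein on day 0 with 1.5×10^7 hamster-spleen-derived amastigotes. Groups of five mice were treated once daily starting day 7. On day 14 the livers were weighed and Giemsa-stained smears prepared. Amastigotes were counted per 500 liver cells and expressed as amastigotes per liver cell × mg liver. % inhibition was calculated versus untreated mice.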

[4] = tested on: L6; assay: Cytotoxicity against rat L6 cells after 72 hrs by Alamar blue assay; assay type: cell-based
Summary of the method: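 L-6 myoblasts were grown in RPMI 1640 with L-glutamine and 10% FBS at 37 °C, 5% CO2, seeded at 4×10^4 cells/well. After 24 h they were given serial drug dilutions for 72 h. Alamar blue was added for 2 h, and fluorescence read at ex 536/em 588 nm to give IC50.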

[5] = tested on: Leishmania donovani; assay: Antileishmanial activity against Leishmania donovani MHOM/ET/67/HU3 infected in BALB/c mouse at 4.1 mg/kg, iv for 5 days from day 7 postinfection measured after 14 days by Giemsa staining; assay type: functional; summary of the method: as §1
[6] = tested on: Leishmania donovani; assay: Antileishmanial activity against Leishmania donovani MHOM/ET/67/L82 infected in NMRI mouse macrophage assessed as reduction in parasite burden after 4 days by Giemsa staining; conditions: MHOM/ET/67/L82, 4 days
[7] = tested on: Leishmania donovani; assay: Antileishmanial activity against Leishmania donovani MHOM/ET/67/HU3 infected in BALB/c mouse at 50 mg/kg, ip for 5 days from day 7 postinfection measured after 14 days by Giemsa staining; assay type: functional; conditions: MHOM/ET/67/HU3, ip, route intraperitoneal; summary of the method: as §1
[8] = tested on: Leishmania donovani; assay: Antileishmanial activity against Leishmania donovani MHOM/ET/67/HU3 infected in BALB/c mouse at 0.2 mg/kg, iv for 5 days from day 7 postinfection measured after 14 days by Giemsa staining; assay type: functional; summary of the method: as §1
[9] = tested on: Leishmania donovani; assay: Antileishmanial activity against Leishmania donovani MHOM/ET/67/HU3 infected in BALB/c mouse at 1.3 mg/kg, iv for 5 days from day 7 postinfection measured after 14 days by Giemsa staining; assay type: functional; summary of the method: as §1
[10] = tested on: Leishmania donovani; assay: Antileishmanial activity against Leishmania donovani MHOM/ET/67/HU3 infected in BALB/c mouse at 15 mg/kg, sc for 5 days from day 7 postinfection measured after 14 days by Giemsa staining; assay type: functional, organism-based; set-up: dose 15 mg/kg; summary of the method: as §1
[11] = tested on: Leishmania donovani; assay: Antileishmanial activity against Leishmania donovani MHOM/ET/67/HU3 infected in BALB/c mouse at 2 mg/kg, iv for 5 days from day 7 postinfection measured after 14 days by Giemsa staining; assay type: functional; summary of the method: as §1
[12] = tested on: Leishmania donovani; assay: Antileishmanial activity against Leishmania donovani MHOM/ET/67/HU3 infected in BALB/c mouse at 50 mg/kg, po for 5 days from day 7 postinfection measured after 14 days by Giemsa staining; assay type: functional; summary of the method: as §1
[13] = tested on: Leishmania donovani; assay: Antileishmanial activity against Leishmania donovani MHOM/ET/67/HU3 infected in BALB/c mouse at 0.5 mg/kg, iv for 3 days from day 7 postinfection measured after 14 days by Giemsa staining; assay type: functional; summary of the method: as §1
[14] = tested on: Leishmania donovani; assay: Antileishmanial activity against Leishmania donovani MHOM/ET/67/HU3 infected in BALB/c mouse at 1.5 mg/kg, iv for 3 days from day 7 postinfection measured after 14 days by Giemsa staining; assay type: functional; summary of the method: as §1
[15] = Leishmania donovani, MHOM/ET/67/L82, Spleen, 72 h

| IC50 [2, 15] | Molecule | selectivity ratio [1] | IC50 ([4]; Rattus norvegicus, L6, 72 h) | also measured |
| --- | --- | --- | --- | --- |
| 0.021 µM | CCCCN1C=CC=c2o/c(=C/C=c3\s/c(=C\c4sc5ccccc5[n+]4CC)n(CCC)c3=O)nc21 | 99 | 2.07 µM | – |
| 11.7 µM | CN1/C(=C/C=c2\s/c(=C\c3sc4ccc(F)cc4[n+]3C)n(CCO)c2=O)Sc2ccccc21 | > 15 | > 169 µM | – |
| 0.106 µM | CCn1c(=O)/c(=C/C=C2\Sc3ccccc3N2C)s/c1=C\c1sc2ccccc2[n+]1C | 75 | 7.98 µM | – |
| 0.052 µM | CCN1C(=O)/C(=C/C=C2\Sc3ccccc3N2C)S/C1=N\c1sc2ccccc2[n+]1C | 2990 | 156 µM | IC50 [6]: 4.69 µM |
| 0.028 µM | CCN1C(=O)/C(=C/C=C2\Sc3ccccc3N2C)S/C1=N\c1sc2ccc(Cl)cc2[n+]1C | 757 | 21.2 µM | IC50 [6]: 0.08 µM; inhibition in vivo at 50 mg/kg [7]: 18.2% |
| 0.677 µM | CCn1c(=O)/c(=C/C=c2\nc3c(o2)=CC=CN3C)s/c1=C\c1sc2ccccc2[n+]1C | 40 | 27.2 µM | – |

Second part, the molecule before the results:

| Molecule | IC50 [2, 15] | selectivity ratio [1] | IC50 ([4]; Rattus norvegicus, L6, 72 h) | also measured |
| --- | --- | --- | --- | --- |
| CCn1c(=O)/c(=C/C=C2\Sc3ccccc3N2C)s/c1=C\c1sc2ccc(F)cc2[n+]1C.[Cl-] | – | – | – | Ratio IC50 [1]: > 15000; IC50 [2]: 0.011 µM; inhibition in vivo at 12.5 mg/kg [3]: 95.4%; IC50 ([4]; l6): > 174 µM; inhibition in vivo at 4.1 mg/kg [5]: 97.2%; IC50 [6]: 0.353 µM; inhibition in vivo at 50 mg/kg [7]: 31.4%; inhibition in vivo at 0.2 mg/kg [8]: 16.1%; inhibition in vivo at 1.3 mg/kg [9]: 94.9% |
| CCn1c(=O)/c(=C/N=c2\scc(C)n2C)s/c1=C\c1sc2ccc(F)cc2[n+]1C | 0.182 µM | 91 | 16.5 µM | – |
| CCn1c(=O)/c(=C/C=c2\nc3c(o2)=CC=CN3C)s/c1=C\c1sc2ccc(F)cc2[n+]1C | 1.04 µM | 27 | 28.5 µM | – |
| D-gluconic acid, 2,4:2',4'-O-[oxybis-oxidostibylidyne]bis-, trisodium salt, nonahydrate | – | – | – | inhibition [10]: 62% |
| CCCN1C=CC=c2o/c(=C/C=c3\s/c(=C\c4sc5ccccc5[n+]4C)n(CC)c3=O)nc21 | 0.69 µM | 2 | 1.44 µM | – |
| CCn1c(=O)/c(=C/C=C2\Sc3ccccc3N2C)s/c1=C\c1sc2ccc(F)cc2[n+]1C.O=C([O-])/C=C\C(=O)O | – | – | – | Ratio IC50 [1]: 2870; IC50 [2]: 0.025 µM; IC50 ([4]; l6): 71.7 µM |
| CCn1c(=O)/c(=C2\Sc3ccccc3N2C)s/c1=C\c1cccc[n+]1CC | 0.255 µM | 450 | 115 µM | – |
| CCn1c(=O)/c(=C/C=C2\Sc3ccccc3N2C)s/c1=C\c1sc2ccc(F)cc2[n+]1C.CS(=O)(=O)[O-] | – | – | – | Ratio IC50 [1]: 4225; IC50 [2]: 0.02 µM; IC50 ([4]; l6): 84.5 µM; inhibition in vivo at 2 mg/kg [11]: 46.4%; inhibition in vivo at 50 mg/kg [12]: 28% |
| C[C@@H]1[C@H](O)[C@@H](C)/C=C/C=C/C=C/C=C/C=C/C=C/C=C/[C@H](O[C@@H]2O[C@H](C)[C@@H](O)[C@H](N)[C@@H]2O)C[C@@H]2O[C@](O)(C[C@@H](O)C[C@@H](O)[C@H](O)CC[C@@H](O)C[C@@H](O)CC(=O)O[C@H]1C)C[C@H](O)[C@H]2C(=O)O [AMPHOTERICIN B] | – | – | – | inhibition in vivo at 0.5 mg/kg [13]: 78.6%; inhibition in vivo at 1.5 mg/kg [14]: 95.5% |
| CCCCCCCCCCCCCCCCOP(=O)([O-])OCC[N+](C)(C)C [MILTEFOSINE] | 0.43 µM | – | – | IC50 [6]: 0.811 µM |
| CCn1c(=O)/c(=C/N=c2\sc(C)cn2C)s/c1=C\c1sc2ccc(F)cc2[n+]1C | 0.118 µM | 88 | 10.4 µM | – |
| CCn1c(=O)/c(=C/N=c2n(C)c3ccccc3n2C)s/c1=C\c1sc2ccc(F)cc2[n+]1C | 0.129 µM | 627 | 80.9 µM | – |
| CCn1c(=O)/c(=C/N=c2\ccccn2C)s/c1=C\c1sc2ccc(F)cc2[n+]1C | 2.02 µM | 16 | 31.7 µM | – |
